The source made the active and inactive calls. The calls are words filed in the database; no cut-off is given here.
How the values were obtained:
Salmonella typhimurium = assay: Antibacterial activity against Salmonella Typhimurium at 30 ug/disk by agar diffusion assay; assay type: functional, organism-based; details: Salmonella enterica subsp. enterica serovar Typhimurium
Klebsiella aerogenes = assay: Antibacterial activity against Klebsiella aerogenes at 30 ug/disk by agar diffusion assay; assay type: functional, organism-based
Escherichia coli = assay: Antibacterial activity against Escherichia coli at 30 ug/disk by agar diffusion assay; assay type: functional, organism-based
Enterobacter cloacae = assay: Antibacterial activity against Enterobacter cloacae at 30 ug/disk by agar diffusion assay; assay type: functional, organism-based
Staphylococcus aureus = assay: Antibacterial activity against Staphylococcus aureus at 30 ug/disk by agar diffusion assay; assay type: functional, organism-based
[1] = biological target: T1, Prostaglandin G/H synthase 2 (Mus musculus) (UniProt Q05769); assay: Inhibition of COX2-mediated PGE2 production in LPS-stimulated mouse RAW264.7 cells at 25 to 50 uM by ELISA
T1 sequence (whole entry): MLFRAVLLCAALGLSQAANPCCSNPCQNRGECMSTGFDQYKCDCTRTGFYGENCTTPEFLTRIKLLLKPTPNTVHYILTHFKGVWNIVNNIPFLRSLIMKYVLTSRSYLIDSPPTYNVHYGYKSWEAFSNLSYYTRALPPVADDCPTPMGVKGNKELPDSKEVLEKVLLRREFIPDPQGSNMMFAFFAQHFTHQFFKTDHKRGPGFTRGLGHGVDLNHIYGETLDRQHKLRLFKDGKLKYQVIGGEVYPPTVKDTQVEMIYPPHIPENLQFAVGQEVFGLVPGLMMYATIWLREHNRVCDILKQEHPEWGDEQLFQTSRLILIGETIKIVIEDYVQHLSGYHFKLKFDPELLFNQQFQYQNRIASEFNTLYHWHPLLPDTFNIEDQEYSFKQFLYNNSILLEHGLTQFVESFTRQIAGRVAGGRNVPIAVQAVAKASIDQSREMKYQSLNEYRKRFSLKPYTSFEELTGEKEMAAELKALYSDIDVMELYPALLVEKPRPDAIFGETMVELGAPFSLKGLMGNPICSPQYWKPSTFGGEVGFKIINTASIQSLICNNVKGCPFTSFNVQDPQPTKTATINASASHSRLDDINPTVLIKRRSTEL

RAW264.7 [2] = assay: Inhibition of LPS-induced iNOS mRNA expression in mouse RAW264.7 cells at 12.5 to 50 uM by […]; assay type: functional, cell-based
Outline: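 Total RNA from LPS (1 μg/mL)-stimulated cells was isolated by Tri-Reagent. RNA (1 μg) was primed with oligo(dT)18 (70 °C, 5 min) and reverse-transcribed with M-MuLV and 0.5 μM dNTP (25 °C 5 min, 37 °C 60 min), then inactivated at 70 °C for 15 min.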

RAW264.7 [3] = assay: Antiinflammatory activity in mouse RAW264.7 cells assessed as suppression of LPS-stimulated IL6 production at 25 to 50 uM after 24 hrs by ELISA; assay type: functional, cell-based
Outline: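 Cells at 1.5 × 10^5 cells/mL were preincubated 18 h, then given LPS (1 μg/mL) plus samples (50 and 25 μM) for 24 h. Samples were dissolved in EtOH and diluted in DMEM, with final solvent ≤0.1%. IL-6 in the supernatant was measured by mouse ELISA. Mean ± SD of triplicate experiments.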

RAW264.7 [4] = assay: Inhibition of NO production in LPS-stimulated mouse RAW264.7 cells assessed as nitrite accumulation after 10 mins by Griess reaction method; assay type: functional, cell-based; details: RAW264.7, 10 min
Outline: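 Cells were stimulated 24 h with LPS (1 μg/mL) alone or with samples (250, 50, 10, 2 μM). Supernatant was mixed 1:1 with Griess reagent (0.1% naphthalene diamine dihydrochloride, 1% sulfanilamide, 2.5% H3PO4) for 10 min at room temperature. Absorbance at 540 nm was converted against a sodium nitrite standard curve. Mean ± SD of triplicates.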

RAW264.7 [5] = assay: Antiinflammatory activity in mouse RAW264.7 cells assessed as inhibition of LPS-stimulated IL6 mRNA expression at 12.5 to 50 uM by RT-PCR; assay type: functional, cell-based
RAW264.7 [6] = assay: Cytotoxicity against mouse RAW264.7 cells after 24 hrs by WST-1 assay; assay type: cell-based; details: RAW264.7, 24 h
Outline: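 Cells were exposed 24 h to LPS (1 μg/mL) alone or with samples (250, 50, 10, 2 μM). WST-1 reagent was then added for 2 h, and formazan was read at 450 nm. Mean ± SD of triplicate experiments.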

inhibition [1] | IC50 (RAW264.7 [4]) [µM] | Structure (SMILES) | Activity (Salmonella typhimurium) | Activity (Klebsiella aerogenes) | Activity (Escherichia coli) | Activity (Enterobacter cloacae) | Activity (Staphylococcus aureus) | inhibition (RAW264.7 [2]) | Activity (RAW264.7 [3]) | inhibition (RAW264.7 [5]) | IC50 (RAW264.7 [6]) [µM]
– | – | N=C(N)NCCC[C@@H](NC(=O)c1ccc(OC(=O)c2c[nH]c3ccccc23)cc1)C(=O)O | inactive | inactive | inactive | inactive | inactive | – | – | – | –
Active | 96 | N=C(N)NCCC[C@@H](NC(=O)c1ccc(OC(=O)c2ccc(O)cc2)cc1)C(=O)O [HERDMANINE C] | inactive | inactive | inactive | inactive | inactive | Active | Active | Active | –
Active | 9 | N[C@@H](Cc1ccc(OC(=O)c2c[nH]c3cc(Br)c(O)cc23)cc1)C(=O)O [HERDMANINE D] | inactive | inactive | inactive | inactive | inactive | Active | Active | Active | 170

— ChEMBL document CHEMBL1914300, “Anti-inflammatory amino acid derivatives from the ascidian Herdmania momus” (J Nat Prod, 2011)
